This is a sample that favours compounds with a hit; in the whole collection about 4.2% have one here.
SENP1 FRET inh = human SENP1 catalytic domain inhibitors, primary screen, biochemical, FRET, uHTS; inhibition, % at 10 µM; recombinant SENP1 catalytic domain, CyPet-SUMO1-YPet FRET cleavage; Sentrin-specific protease 1 (Homo sapiens), Q9P0U3; AID 624204, 2012; actives 0.21% (n = 360,000);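 active means inhibition at least 30% at 10 µM, raw YFP signal under a set limit, fluorescence ratio 0.5 to 1.5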;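 further: 0% = enzyme with DMSO and 100% = no enzyme wells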
Target sequence (Q9P0U3 419-644 limits assumed): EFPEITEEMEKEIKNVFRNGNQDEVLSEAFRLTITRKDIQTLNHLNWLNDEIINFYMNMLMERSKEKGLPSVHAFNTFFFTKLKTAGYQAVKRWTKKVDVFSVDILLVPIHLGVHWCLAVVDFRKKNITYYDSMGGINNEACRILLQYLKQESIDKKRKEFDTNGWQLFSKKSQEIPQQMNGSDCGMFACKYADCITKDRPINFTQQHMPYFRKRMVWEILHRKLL
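Material – human SENP1 catalytic domain · Input – SENP1 enzyme, 20 pM final · Compound dosing – single concentration of 10 µM compound, 0.5% DMSO final · Timing – enzyme reaction for 50 min at room temperature, dark · Measured by – FRET fluorescence in CFP and YFP emission channels · Control set – no-enzyme wells low, DMSO-plus-enzyme wells high control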
M18AAP inhibitor = PfM18AAP inhibitors, malaria aminopeptidase, primary screen, biochemical, QFRET, recombinant enzyme | H-Glu-NHMec fluorogenic cleavage | M18 aspartyl aminopeptidase (Plasmodium falciparum 3D7) | inhibition, % at 7.35 µM | actives 1.2% (n = 290,000) | AID 1822, 2009;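 active means inhibition above the campaign mean inhibition over all tested compounds plus 3 SD, cut at about 28% in these data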;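 further: 0% = plate median of test compound wells and 100% = 2 mM ZnCl2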
FXN GAA850 act = FXN promoter activators, primary screen, cell-based, luciferase luminescence, HEK293 lucGAA850 | HEK293 lucGAA850 FXN promoter luciferase reporter, 24 h; percent of 10 µM SAHA response | activation, % at 6 µM | actives 0.56% (n = 360,000) | AID 540364, 2011;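 active means activation above the average of all compounds screened plus 3 SD, cutoff fixed separately per campaign, cut at about 7.5% in these data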;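 further: 0% = DMSO wells and 100% = 10 µM SAHA wells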
CTSL1 counter = Fasciola hepatica cathepsin L1 inhibitors, primary screen, counter-screen for PFM18AAP inhibitor project, biochemical, QFRET, fluorogenic peptide substrate; recombinant F. hepatica cathepsin L1, Z-Leu-Arg-MCA fluorescence; inhibition, % at 5.96 µM; actives 0.49% (n = 300,000); AID 1906, 2009;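 active means inhibition above the mean of all tested compounds plus 3 SD, set per screening campaign, cut at about 17% in these data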;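 further: 0% = plate median of test compound wells and 100% = 1 µM Z-Phe-Ala-diazomethylketone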
HDAC3 inhib = HDAC3 deacetylase inhibitors, primary screen, biochemical, fluorescence, cell-free homogeneous. Histone deacetylase 3 (Homo sapiens), O15379. recombinant HDAC3, fluorogenic peptide/trypsin coupled. inhibition, % at 8.3 µM. actives 0.15% (n = 320,000); in the data active means inhibition above about 26%, passing the limit was not always enough
AHR activator = AHR activators, primary screen, cell-based, luminescence, luciferase reporter, human. Aryl hydrocarbon receptor (Homo sapiens), P35869. AHR-responsive luciferase reporter cells. activation, % at 5 µM. actives 2.5% (n = 320,000). AID 2796, 2010; in the data active means activation above about 47%;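 further: 0% = vehicle wells and 100% = reference agonist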
An asterisk follows results filed as active; nt = no result shown.

SMILES | SENP1 FRET inh | M18AAP inhibitor | FXN GAA850 act | CTSL1 counter | HDAC3 inhib | AHR activator
COc1ccc(/C=C/C(=O)c2ccc3c(c2)OCO3)c(OC)c1 | -91 | 5 | 6 | 2 | 15 | 12
O=C1c2ccccc2C(=O)c2[nH]c(=O)[nH]c21 | -1 | 3 | -1 | 31* | 3 | -9
CCOc1ccccc1Nc1nc(-c2sc(NC(=O)c3ccc([N+](=O)[O-])cc3)nc2C)cs1 | nt | 4 | nt | 2 | 3 | 30
O=C1N/C(=C/c2ccc(N3CCOCC3)o2)C(=O)N1c1cccc(Cl)c1 | -19 | 1 | 8.9* | 2 | 4 | -1
Cc1ccc2sc(NNC(=O)c3cc(=O)c4ccccc4o3)nc2c1C | 26 | 30* | 2 | -1 | 0 | 76*
Cc1ccc2nc(NNC(=O)c3ccc(S(=O)(=O)N4CCc5ccccc5C4)cc3)sc2c1 | 23 | 27 | -3 | 0 | 1 | 32
COC[C@H]1CCCN1c1ccc2c(c1)O[C@H](COCc1ccccc1)CN([C@H](C)c1ccccc1)S2(=O)=O | 0 | nt | nt | nt | nt | nt
COc1ccccc1NC(=S)N1CCC(c2nc3cc(C)c(C)cc3[nH]2)CC1 | 1 | -5 | 3 | 1 | 1 | 52*
COc1ccc(C(=O)Nc2cc(OC)c(Cl)cc2OC)cc1 | 2 | -1 | 3 | 1 | 3 | 42
CCOc1cccc(CN2CCC(Oc3ccc(C(=O)N4CCCC4)cc3)CC2)c1O | 3 | nt | 1 | nt | nt | nt
CC1=NN(c2ccccc2)C(=O)/C1=C/c1c(O)n(-c2ccc(F)c(Cl)c2)[nH]c1=O | nt | 3 | nt | 5 | -3 | 49*
COc1ccc(-c2cc(=O)oc3c(C)c(OC(C)C(=O)NCc4ccccn4)ccc23)cc1 (stereo unspecified) | 1 | 6 | -2 | 1 | -2 | -1
Cc1cccc2c1nc(-c1ccccc1)n1nnnc21 | -1 | -2 | 3 | 4 | -10 | 57*
CN(C)c1ccc(/C=N/NC(=O)c2sccc2-n2cccc2)cc1 | 10 | 5 | 3 | 7 | -3 | 72*
CCN(CC)c1ccc(/C=N/NC(=O)c2cc(C)nc3ccccc23)cc1 | 8 | -16 | -2 | 3 | 2 | 10
Nc1nc(N)c(N=O)c(OCC2CCCCC2)n1 | -15 | 6 | -3 | 104* | 9 | 7
COc1ccc(OC)c(S(=O)(=O)NC(=O)C2(C)CCN2C(=O)C2(c3ccc(Cl)cc3)CC2)c1 (stereo unspecified) | 4 | nt | 0 | nt | nt | nt
COc1ccccc1NC(=O)OC(C)c1ccc(Cl)cc1 (stereo unspecified) | 0 | -9 | 3 | 0 | 3 | 75*
CC(C)(C)c1ccc(S(=O)(=O)NC(=O)C2(C)CCN2C(=O)Cc2ccc(-c3ccccc3)cc2)cc1 (stereo unspecified) | 1 | nt | 1 | nt | nt | nt
O=[N+]([O-])c1ccc(C2=Nc3cc(Cl)ccc3OC2)cc1 | 15 | 3 | 4 | 4 | 6 | 67*
COc1cccc(/C=N/n2c(-c3n[nH]c4c3CCC4)n[nH]c2=S)c1OC | -1 | 8 | 2 | -1 | nt | 51*
COc1cc(Cl)c(C)cc1NC(=O)c1ccc2c(c1)OCO2 | 2 | 0 | 4 | 0 | -5 | 73*
Nc1c(C(=O)O)cnc2c(-c3ccc(Cl)cc3)cnn12 | -2 | 3 | 4 | 5 | -16 | 98*
O=S(=O)(NCCc1csc(-c2cccnc2)n1)c1cccs1 | -1 | 6 | 1 | 0 | nt | 69*
COc1cccc(NC(=O)c2ncc(Cl)c(Cl)c2Cl)c1 | 2 | -15 | 1 | -3 | -2 | 35
Cn1c(SCc2cccc(F)c2)nnc1-c1ccccn1 | 2 | 0 | 5 | 3 | 5 | -2
Cc1ccccc1Cn1cc(NC(=O)c2cc(-c3ccco3)on2)cn1 | 7 | 0 | 3 | 3 | 5 | 57*
O=C(CC1(O)C(=O)N(C/C=C/c2ccccc2)c2ccccc21)c1ccccn1 (stereo unspecified) | 1 | 32* | 2 | 4 | 3 | 0
